B1: tRNA (parent)
chain: GUUCCGUUGGCGUAAUGGUAACGCGUCUCCCUCCUAAGGAGAAGACUGCGGGUUCGAGUCCCGUACGGAACG

Consider 38 variants from the RNAGym collection of RNA variant scans (doi:10.1126/science.aae0568).

Fewer inactive variants are shown than the library holds.

The variants in the data set derive from B1. Briefly: yeast fitness relative to wild type (ratio to wild type); higher = fitter; tRNA-Arg(CCU), competitive growth, 37 C, YPD. The essentials: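 Gene amplicons from the start population and from each of six end populations were read by 100-nucleotide paired-end sequencing. Those end populations came from pooled Saccharomyces cerevisiae strains carrying tRNA-Arg(CCU) gene variants at the native locus, competed in YPD at 37°C for 24 hours. Fitness relative to wild type was worked out from changes in genotype frequencies. Genotypes needed ≥ 100 starting reads, and estimates < 0.5 were set to 0.5.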
As to GUUCCGUUGGCGUGAUGGUAACGCGUCUCCCUCCUAAGGAGAAGACUGCGGGUUCGGGUCCCGUACGGAACG, the yeast fitness is 0.905.

As for GUUCCGUUGGCGUGAUGGUAACGCGUCUCCCUCCUAAGGAGAAGACUGCGGGUUCGUGUCCCGUACGGAACG, the yeast fitness turned out to be 0.563.

Take GUUCCGUUGGCGUGAUGGUAACGCGUCUCCCUCCUAAGGAGAAGACUGCGGGUUCGAGUCCCGUACGGCACG: the yeast fitness was determined as 0.729.

As to GUUCCGUUGGCGUGAUGGUAACGGGUCUCCCUCCUAAGGAGAAGACUGCGGGUUCGAGUCCCGUCCGGAACG, the yeast fitness was not above 0.5.

For the variant GUUCCGUUGGCGUGAUGGUAAAGCGUAUUCCUCCUAAGGAGCAGACUGCGGGUUCGUGUACCGUACGGAACG, the yeast fitness is not above 0.5.

Turning to GUUCCGUUGGCGUGAUGGUAAAGCGUCUCCCUCCUAAGGAGAAGACUGCGGGUUCGUGUCCCGUACGGAACG, the yeast fitness was not above 0.5.

For the variant GUUCCGUUGGCGUGAUGGUAAGGCGUCUGCCUCCUAAGGACAAGACUGCGGGUUCGAGUCCCGUACGGAACG, the yeast fitness was not above 0.5.

Consider GUUCCGUUGGCGUGAUGGUAACGAAUCUCCAUCCUAAGGAGAAGACUGCGGGUUCGAGUCCCGUACGGAACG, for which the yeast fitness is not above 0.5.

Regarding GUUCCGUUGGCGUGAUGGUAACGUGUCUCCCUCCUAAGGAGAAGACUGCGGGUUCGAGUCCCGUACGGAACG, the yeast fitness worked out at 0.784.

Turning to GUUCCGUUGGCGUGAUGGUAACGCGUCUCACUCAUAAGGAGACGACUGCGGGUUCGAGUCCUAUACGGAACG, the yeast fitness is not above 0.5.

For GUUCCGUUGGCGUGAUGGUAACGCGUCUUCCUCCUAAGGAGAAGACUGCGGGUUCGAGUCCUGUACGGAUCG, the yeast fitness worked out at 0.536.

In the case of GUUCCGUUGGCGUGAUGGUAACGUGGCUCCCUCCUAAGGAGAAGACUGCGGGUUCGAGUCCCGUACGGAACG, the yeast fitness was not above 0.5.

As for GUUCCGUUGGCGUGAUGGUAACGCGUCUUCCUCCUAAGGAAAAGACUGCGGGUGCGAGUCCCGUACGGUACG, the yeast fitness worked out at 0.621.

Consider GUUCCGUUGGCGUGAUGGUAAUGCGUCUCCCUCCUAAGGAGAAGACUGCGGGUUCGAGUCCCGUACGGAACG, for which the yeast fitness is 0.783.

Consider GUUCCGUUGGCGUGAUGGUAAAGCGUCUCCCUCCUAAGGAGAAGACUGCGGGUUCGAGUCCCGUACGGAACG, for which the yeast fitness came to 0.982.

In the case of GUUCCGUUGGCGUGAUGGUAACGCGUUUCCCUCCUAAGGAGAAGACUGCGGGUUCGAGUCCCGUACGGAACG, the yeast fitness was 0.974.

Turning to GUUCCGUUGGCGUGAUGGUAACGCGUAUCCCUCCUAAGGAGAAGACUGCGGGUUCGAGUCCCGUACGGAACG, the yeast fitness turned out to be 0.916.

With GUUCCGUUGGCGUGAUGGUAACGUGUCUCCCUCCUAAGGAGAAGACUGCGGGUUCGAGUCCCGUACCGAACG, the yeast fitness is 0.54.

As for GUUCCGUUGGCGUGAUGGUAACGCGUCUUCCUCCUAAGGAGAAGUCUGCGGGUUCGAGUCCCGUACGGAACG, the yeast fitness was 0.626.

In the case of GUUCCGUUGGCGUGAUGGUAACGCGUGUCCUUCCUAAGGAGAAGACUGCGGGUUCGAGUCCCGUACGGAACG, the yeast fitness was determined as 0.501.

In the case of GUUCCGUUGGCGUGAUGGUAACGCGUCUUCUUUCUAAGGAGAAGACUGCGGGUUCGAGUCCCGUACGGAACG, the yeast fitness came out at 0.543.

GUUCCGUUGGCGUGAUGGUAACGCGUCUCACUCCUAAGGAGAAGACUGCAAGUUCGAGUCCCGUACGGGACG: the yeast fitness was not above 0.5.

Turning to GUUCCGUUGGCGUGAUGGUAACGUGUCUCCCUCCUCAGGAGAUGACUGCGGGUUCGAGUCCCGUACGGUACG, the yeast fitness is not above 0.5.

With GUUCCGUUGGCGUGAUGGUAACGGGUCUCCCUCCUAAGGAGCAGACUGCGGGUUCGAGUCCCGUACGGAACG, the yeast fitness stood at 0.512.

In the case of GUUCCGUUGGCGUGAUGGUAACGCGUAUCCCUCCUAAGGAGAAGACUGCGGGUGCGAGUCCCGUACGCAACG, the yeast fitness was not above 0.5.

Take GUUCCGUUGGCGUGAUGGUAACGUGUCUCCCUCCUAAGGAGAAGACUGCGAGUUCGAGUCCCGUACGGAACG: the yeast fitness was not above 0.5.

As for GUUCCGUUGGCGUGAUGGUAACGCGUCUGCCUCCUAAGGAGAAGACUGCGGGUUCGAGUCCUGUACGGAACG, the yeast fitness amounted to 0.573.

As for GUUCCGUUGGCGUGAUGGUAACGAGUCUCCCUCGUAACGAGAAGACUGCGGGUUCGAGUCCCGUACGGAACG, the yeast fitness was not above 0.5.

Turning to GUUCCGUUGGCGUGAUGGUAACGCGUCUUCCUCCUAAGGAAAAGACUGCGGGUUCGAGUCCCAUACGGAACG, the yeast fitness is not above 0.5.

For GUUCCGUUGGCGUGAUGGUAAAGCGUCUGGCUCCUAAGGAGAAGACUUCGGGUUCGAGUCCCGUACGGAACG, the yeast fitness amounted to 0.618.

GUUCCGUUGGCGUGAUGGUAACGGGUCUCCCUCCUAAGGGGAAGACUGCGGGAUCGAGUCCCGUACGCAACG: the yeast fitness is not above 0.5.

With GUUCCGUUGGCGUGAUGGUAAGGCGUCUCCCUCCGAAGGCGAAGACUGCGGGUUCGAGUCCCGUACGGAUCG, the yeast fitness was not above 0.5.

As for GUUCCGUUGGCGUGAUGGUAAUGCGUCUCCCUCUUAAGGAGAAGACUGCGGGUUAGAGUCCCGUACGGAACG, the yeast fitness turned out to be 0.583.

With GUUCCGUUGGCGUGAUGGUAACGGGUCUCCCUCCUCAGGAGAAGACUGCGGGUUCGAGUCCCGUACGGACCG, the yeast fitness was not above 0.5.

Regarding GUUCCGUUGGCGUGAUGGUAACGGCUAUCCCUCCUAAGGCGAAGACUGCGAGUUCGAGUCCCGUACGGAACG, the yeast fitness was not above 0.5.

On to GUUCCGUUGGCGUGAUGGUAACGCGUCUCCCUCCUAAGGAGAAGACUGCGGGUUCGAGUCCCGUACGGACCG, for which the yeast fitness is 0.803.

GUUCCGUUGGCGUGAUGGUAACGCGUCUCCCUCCUAAGGAGAAGACUGCGGGUUCGAGUCCCGUACGGAGCG: the yeast fitness was 0.861.

Consider GUUCCGUUGGCGUGAUGGUAAAGCGUUUUCCUCCUAAGGAGAAGACUGCUGGUCCGAGUCCCGUACGCAACG, for which the yeast fitness was not above 0.5.
